Results on 14 compounds are retold here after ChEMBL document CHEMBL4359835, “Design, Synthesis, and Anti-RNA Virus Activity of 6'-Fluorinated-Aristeromycin Analogues” (J Med Chem, 2019).

A short description of series [1]: […] CHIKV LS3 infected in African green monkey Vero E6 cells assessed as reduction in virus-induced cytopathic effect measured after 96 hrs post-infection by MTS assay. The conditions noted are these: Chikungunya virus, LS3, Vero C1008, 96 h. Background: Damage to the host cells serves as the signal in cytopathic effect assays.
Series [2] relates to Vero. Nature of the series: Cytotoxicity against African green monkey Vero cells assessed as reduction in cell viability measured after 72 hrs by MTS assay. It is filed as cell-based. The conditions noted are these: chlorocebus sabaeus. The method, boiled down:
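Uninfected Vero cells (20 000/well) were incubated with compound for 72 h, alongside MERS-CoV assays. Viability by MTS for 2–2.5 h, formaldehyde fixation, then A495 relative to untreated controls. Eight concentrations, quadruplicate; CC50 from nonlinear regression.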

Series [3] can be described thus: […]. It is filed as cell-based. The conditions noted are these: Middle East respiratory syndrome-related coronavirus, EMC/2012, Vero, 72 h.
The nature of series [4]: (§1) Cytotoxicity against African green monkey Vero E6 cells assessed as reduction in cell viability measured after 72 hrs by MTS assay. It is filed as cell-based, Vero C1008. The following applies: chlorocebus sabaeus, Vero E6 cells (Vero C1008). The method, boiled down:
(§2)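 Uninfected Vero E6 cells (10 000/well) were exposed to compound for 72 h, in parallel with SARS-CoV CPE assays. Eight concentrations in quadruplicate; CC50 by nonlinear regression.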
(Tetrazolium dyes change colour on reduction, which living cells bring about.)

The nature of series [5]: Selectivity index, ratio of CC50 for African green monkey Vero E6 cells to EC50 for inhibition of RNA-dependent RNA polymerase in SARS-CoV Frankfurt1 infected in African green monkey Vero E6 cells assessed as reduction in virus-induced cytopathic effect. The conditions noted are these: read-out: Ratio CC50/EC50. It is filed as toxicity, Vero C1008.
A short description of series [6]: […]. The conditions noted are these: Severe acute respiratory syndrome-related coronavirus, Vero C1008, 72 h. Also noted: species or system SARS coronavirus Frankfurt 1.
The nature of series [7]: Selectivity index, ratio of CC50 for African green monkey Vero E6 cells to EC50 for inhibition of RNA-dependent RNA polymerase in CHIKV LS3 infected in African green monkey Vero E6 cells assessed as reduction in virus-induced cytopathic effect. It is filed as toxicity, Vero C1008. The following applies: read-out: Ratio CC50/EC50. The method in brief:
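Vero E6 cells (5000/well) were infected with CHIKV at MOI 0.005 in EMEM/25 mM HEPES/2% FCS containing compound. CPE was read by MTS at 96 hpi (A495, relative to uninfected). Uninfected cells were tested in parallel for CC50. Eight concentrations, quadruplicate; EC50 and CC50 by nonlinear regression; SI = CC50/EC50.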

A short description of series [8]: Selectivity index, ratio of CC50 for African green monkey Vero cells to EC50 for inhibition of RNA-dependent RNA polymerase in ZIKV SL0612 infected in African green monkey Vero cells assessed as reduction in virus-induced cytopathic effect. It is filed as toxicity. The conditions noted are these: read-out: Ratio CC50/EC50. The method, boiled down: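 Vero CCL81 cells (5000/well) received ZIKV at MOI 0.05 in compound-containing infection medium. MTS was read at 96 hpi (A495, relative to uninfected), with uninfected cells run in parallel for CC50. Eight concentrations, quadruplicate; nonlinear regression; SI = CC50/EC50.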

In another series the target is Adenosylhomocysteinase (Homo sapiens, UniProt P23526). Nature of the series: Inhibition of human placental SAH hydrolase expressed in Escherichia coli JM109 using SAH as substrate preincubated for 10 mins followed by SAH addition and measured after 20 mins by […] reagent-based spectrophotometric method.
Series [9] deals with Vero. Nature of the series: Cytotoxicity against African green monkey Vero cells assessed as reduction in cell viability measured after 96 hrs by MTS assay. It is filed as cell-based. The following applies: chlorocebus sabaeus. The method in brief:
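Uninfected Vero CCL81 cells (5000/well) were treated for 96 h in parallel with ZIKV CPE assays. Eight concentrations, quadruplicate; CC50 by nonlinear regression.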

The next series relates to Vero C1008. The series is described as §1. It is filed as cell-based. The conditions noted are these: chlorocebus sabaeus, vero c1008, 72 h. The method in brief:
as §2

For series [10], the system named is Middle East respiratory syndrome-related coronavirus. Nature of the series: Antiviral activity against MERS-CoV EMC/2012 infected in African green monkey Vero cells assessed as log reduction in virus titre at >0.3 uM measured after 48 hrs viral infection by plaque assay. It is filed as functional.
The test system of a further series is SARS-CoV. Nature of the series: Antiviral activity against SARS-CoV Frankfurt1 infected in African green monkey Vero E6 cells assessed as log reduction in viral titre at >0.3 uM measured at 48 hrs post infection by plaque assay. It is filed as functional, Severe acute respiratory syndrome-related coronavirus, Frankfurt 1, Vero C1008.
In a further series the test system is Zika virus. Nature of the series: Antiviral activity against ZIKV SL0612 infected in African green monkey Vero cells assessed as log reduction in viral titre up to 1.5 uM measured at 48 hrs post infection by plaque assay. It is filed as functional. The method in brief:
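Vero E6 cells (7.5 × 10^4/well) adhered overnight in DMEM/8% FCS. ZIKV infection was at MOI 1 for 2 h at 37 °C in EMEM/2% FCS with compound (0–1.5 μM), followed by washing and 48 h in compound-containing medium. Supernatant titre was read by plaque assay on Vero CCL81. Duplicates in two independent experiments (n = 4).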

The nature of series [11]: Partition coefficient, log P of the compound in liquid/aqueous phase by pH-metric method. It is filed as physicochemical. The following applies: octanol/water.
Series [12] is described as follows: Selectivity index, ratio of CC50 for African green monkey Vero cells to EC50 for inhibition of RNA-dependent RNA polymerase in MERS-CoV EMC/2012 infected in African green monkey Vero cells assessed as reduction in virus-induced cytopathic effect. It is filed as toxicity. The following applies: read-out: Ratio CC50/EC50.
The test system of the next series is Chikungunya virus. Nature of the series: Antiviral activity against CHIKV LS3 infected in African green monkey Vero E6 cells assessed as log reduction in viral titer measured after 30 hrs post infection by plaque assay. It is filed as functional, Vero C1008.

Adenosylhomocysteinase, sequence (P23526 whole entry): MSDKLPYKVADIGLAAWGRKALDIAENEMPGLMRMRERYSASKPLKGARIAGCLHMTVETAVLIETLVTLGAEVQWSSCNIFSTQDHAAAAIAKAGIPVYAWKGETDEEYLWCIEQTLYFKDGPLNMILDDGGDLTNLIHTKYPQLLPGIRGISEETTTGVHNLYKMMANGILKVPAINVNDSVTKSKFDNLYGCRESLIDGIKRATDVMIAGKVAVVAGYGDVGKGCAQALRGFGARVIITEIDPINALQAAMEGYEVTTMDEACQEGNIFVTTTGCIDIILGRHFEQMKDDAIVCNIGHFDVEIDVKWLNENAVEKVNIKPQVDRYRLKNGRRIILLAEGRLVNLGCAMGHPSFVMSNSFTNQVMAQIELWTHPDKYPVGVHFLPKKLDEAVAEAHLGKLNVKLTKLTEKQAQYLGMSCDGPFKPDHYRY

For the compound `Nc1ncnc2c1ncn2[C@H]1[C@H](O)[C@H](O)[C@@H](CO)[C@H]1F`, the EC50 in [1] was above 100 µM; in series [3], 0.2 µM. Also, the CC50 in the series on Vero [2] is 0.6 µM. Further, the CC50 at 72 h in series [4] is above 100 µM.
As to `CC(C)OC(=O)[C@H](C)N[P@](=O)(OC[C@@H]1[C@@H](O)[C@@H](O)[C@H](n2cnc3c(N)ncnc32)C1(F)F)Oc1ccccc1`, the selectivity ratio is above 3.7 in [5], above 6.4 in [7] and above 14.3 in series [8]. For the same compound, the EC50 in series [1] came to 1.95 µM; in series [6], 6.8 µM; in series [3], 9.3 µM. Further, the CC50 with Vero [2] was above 50 µM; in the series on Vero [9], above 25 µM. Moreover, the CC50 at 72 h in [4] was 12.5 to 25 µM. The compound further registered an IC50 on Adenosylhomocysteinase above 100 µM.
As for `Nc1ccn([C@H]2[C@H](O)[C@H](O)[C@@H](CO)C2(F)F)c(=O)n1`, the values for the EC50 in [1], in [6] and in series [3] were above 100 µM, above 100 µM and above 50 µM, respectively. The CC50 in the series with Vero [2] was above 50 µM; in the series on Vero C1008 it was above 100 µM; in the series with Vero [9], above 100 µM. The compound further displayed an IC50 against Adenosylhomocysteinase above 100 µM.
Turning to `Nc1ncnc2c1ncn2[C@H]1[C@H](O)[C@H](O)[C@@H](CO)C1(F)F`, the FC in series [10] was 2.5; in the series with SARS-CoV, 1.5; with Zika virus, 1; in the series on Chikungunya virus, above 2. Further, the selectivity ratio in series [5] was 11.8; in [7] it was above 9.6; in [12], 16; in series [8], above 9.6. For the same compound, the EC50 worked out at 0.13 µM in series [1], 0.5 µM in [6] and 0.2 µM in [3]. Further, the CC50 was 3.2 µM in the series with Vero [2] and above 2.5 µM in the series with Vero [9]. In addition, the logP in series [11] came out at 0.02. The CC50 at 72 h in series [4] was in the range of 1.25 to 5.9 µM. On Adenosylhomocysteinase, this compound displayed an IC50 of 1.06 µM.
Regarding `O=c1ccn([C@H]2[C@H](O)[C@H](O)[C@@H](CO)C2(F)F)c(=O)[nH]1`, the EC50 is above 100 µM in [1], above 100 µM in series [6] and above 50 µM in [3]. The CC50 was above 50 µM with Vero [2], above 100 µM in the series on Vero C1008 and above 100 µM in the series with Vero [9]. Also, the IC50 on Adenosylhomocysteinase was above 100 µM.
Consider `Nc1ncnc2c1ncn2[C@H]1[C@H](O)[C@H](O)[C@@H](CO)[C@@H]1F`, for which the EC50 in series [1] turned out to be 0.53 µM.
Consider `CC(C)OC(=O)[C@H](C)N[P@](=O)(OC[C@@H]1[C@@H](O)[C@@H](O)[C@H](n2ccc(=O)[nH]c2=O)[C@@H]1F)Oc1ccccc1`, for which the 50% effective concentration (EC50) is above 100 µM in [1], above 100 µM in series [6] and above 50 µM in series [3]. Further, the figures for the CC50 with Vero [2], with Vero C1008 and in the series on Vero [9] were above 50 µM, above 100 µM and above 100 µM, respectively. Besides, the IC50 against Adenosylhomocysteinase was above 100 µM.
As for `CNc1ncnc2c1ncn2[C@H]1[C@H](O)[C@H](O)[C@@H](CO)[C@H]1F`, the EC50 in series [1] is above 100 µM; in series [6], above 100 µM; in series [3], above 50 µM. Also, the CC50 in the series on Vero [2] was above 50 µM; in the series on Vero C1008, above 100 µM; in the series on Vero [9], above 100 µM. Also, inhibition at Adenosylhomocysteinase was half-maximal at 4.39 µM (IC50).
As for `Nc1ccn([C@H]2[C@H](O)[C@H](O)[C@@H](CO)[C@H]2F)c(=O)n1`, the EC50 in series [1], in series [6] and in [3] was above 100 µM each time. The CC50 in the series with Vero [2], with Vero C1008 and in the series with Vero [9] was above 100 µM in each case. The compound further yielded an IC50 on Adenosylhomocysteinase above 100 µM.
`O=c1ccn([C@H]2[C@H](O)[C@H](O)[C@@H](CO)[C@H]2F)c(=O)[nH]1`: the EC50 in [1], in series [6] and in series [3] was above 100 µM each time. Also, the CC50 in the series with Vero C1008 is above 100 µM. At Adenosylhomocysteinase, this compound displayed an IC50 above 100 µM.
For `O=c1ccn([C@H]2[C@H](O)[C@H](O)[C@@H](CO)[C@@H]2F)c(=O)[nH]1`, the EC50 in [1], in [6] and in [3] was above 100 µM throughout. The CC50 with Vero [2] and in the series with Vero [9] was above 100 µM in each case. The IC50 at Adenosylhomocysteinase is above 100 µM.
`CC(C)OC(=O)[C@H](C)N[P@](=O)(OC[C@@H]1[C@@H](O)[C@@H](O)[C@H](n2ccc(=O)[nH]c2=O)C1(F)F)Oc1ccccc1`: the EC50 in [1] is above 100 µM; in series [6], above 100 µM; in [3], above 50 µM. The CC50 with Vero [2] is above 50 µM; with Vero C1008, above 100 µM; with Vero [9], above 100 µM. Also, on Adenosylhomocysteinase, the IC50 was above 100 µM.
With `Nc1ncnc2c1ncn2[C@@H]1C[C@H](CO)[C@@H](O)[C@H]1O` [ARISTEROMYCIN], the EC50 in series [1] is 0.8 µM; in [6], above 50 µM; in series [3] it was above 50 µM. Further, the CC50 in the series on Vero [2] amounted to 2 µM; in the series with Vero [9], 2.4 µM. Also, the CC50 at 72 h in series [4] lay within 2.4 to 6.3 µM.
Regarding `CNc1ncnc2c1ncn2[C@H]1[C@H](O)[C@H](O)[C@@H](CO)C1(F)F`, the EC50 in [1] is above 100 µM; in series [6], above 100 µM; in series [3] it was above 50 µM. In addition, the CC50 in the series on Vero [2] is 12.5 µM; in the series with Vero C1008, above 100 µM; in the series on Vero [9], above 100 µM. The IC50 at Adenosylhomocysteinase worked out at 0.76 µM.

The term EC50 denotes the concentration at which the effect is half-maximal. As a reminder, the CC50 is the concentration giving 50% cytotoxicity. A word on the IC50: it is the point on the concentration scale where inhibition reaches its midpoint. What is called logP is the decadic logarithm of the partition coefficient of the neutral form, usually between octanol and water.
